Assay results taken from ChEMBL document CHEMBL3751707, “Silicon Incorporated Morpholine Antifungals: Design, Synthesis, and Biological Evaluation” (ACS Med Chem Lett, 2015).
Converted amounts (≈) assume the structure as drawn.

Key:
[1] = test system: Candida albicans; assay: Antifungal activity against Candida albicans ATCC 24433 after 24 to 36 hrs by broth microdilution method; assay type: functional, organism-based
How it was run: (§1)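 CLSI broth microdilution against yeasts (M27-A3) and filamentous fungi (M38-A2). Read-outs: IC50 (concentration giving 50% growth inhibition), MIC, and MFC (minimum fungicidal concentration), all in μg/mL. Assay done twice in triplicate.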

[2] = test system: Candida albicans; assay: Antifungal activity against Candida albicans ATCC 24433 after 72 hrs by broth microdilution method; assay type: functional; conditions: ATCC 24433, 72 h; how it was run: as §1
[3] = test system: Candida albicans; assay: Antifungal activity against Candida albicans ATCC 10231 after 24 to 36 hrs by broth microdilution method; assay type: functional, organism-based; how it was run: as §1
[4] = test system: Candida albicans; assay: Antifungal activity against Candida albicans ATCC 10231 after 72 hrs by broth microdilution method; assay type: functional; conditions: ATCC 10231, 72 h; how it was run: as §1
[5] = test system: Cryptococcus neoformans; assay: Antifungal activity against Cryptococcus neoformans ATCC 34664 after 24 to 36 hrs by broth microdilution method; assay type: functional, organism-based; how it was run: as §1
[6] = test system: Cryptococcus neoformans; assay: Antifungal activity against Cryptococcus neoformans ATCC 34664 after 72 hrs by broth microdilution method; assay type: functional; conditions: ATCC 34664, 72 h; how it was run: as §1
[7] = test system: Nakaseomyces glabratus; assay: Antifungal activity against Candida glabrata NCYC 388 after 24 to 36 hrs by broth microdilution method; assay type: functional, organism-based; how it was run: as §1
[8] = test system: Nakaseomyces glabratus; assay: Antifungal activity against Candida glabrata NCYC 388 after 72 hrs by broth microdilution method; assay type: functional; conditions: NCYC 388, 72 h; how it was run: as §1
[9] = test system: Candida tropicalis; assay: Antifungal activity against Candida tropicalis ATCC 750 after 24 to 36 hrs by broth microdilution method; assay type: functional, organism-based; how it was run: as §1
[10] = test system: Candida tropicalis; assay: Antifungal activity against Candida tropicalis ATCC 750 after 72 hrs by broth microdilution method; assay type: functional; conditions: ATCC 750, 72 h; how it was run: as §1
[11] = test system: Aspergillus niger; assay: Antifungal activity against Aspergillus niger ATCC 10578 after 48 hrs by broth microdilution method; assay type: functional, organism-based; conditions: ATCC 10578, 48 h; how it was run: as §1
[12] = test system: Aspergillus niger; assay: Antifungal activity against Aspergillus niger ATCC 10578 after 72 hrs by broth microdilution method; assay type: functional; conditions: ATCC 10578, 72 h; how it was run: as §1
[13] = Toxicity in human RBC assessed as hemolysis upto 128 ug/ml; assay type: cell-based; conditions: erythrocyte
[14] = Toxicity in human RBC assessed as partial hemolysis at 256 ug/ml; assay type: cell-based; conditions: erythrocyte
[15] = Metabolic stability in mouse liver microsomes after 30 mins by LC-MS/MS analysis; assay type: ADME; conditions: read-out: Stability
How it was run: (§2)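 Test compounds were incubated 30 min with liver microsomes (human or mouse, per line), and values are reported as % metabolic stability after 30 min.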

[16] = Metabolic stability in human liver microsomes after 30 mins by LC-MS/MS analysis; assay type: ADME; conditions: read-out: Stability; how it was run: as §2

Compound | IC50 [1] [µg/mL] | MIC [1] [µg/mL] | MFC [2] [µg/mL] | IC50 [3] [µg/mL] | MIC [3] [µg/mL] | MFC [4] [µg/mL] | IC50 [5] [µg/mL] | MIC [5] [µg/mL] | MFC [6] [µg/mL] | IC50 [7] [µg/mL] | MIC [7] [µg/mL] | MFC [8] [µg/mL] | IC50 [9] [µg/mL] | MIC [9] [µg/mL] | MFC [10] [µg/mL] | IC50 [11] [µg/mL] | MIC [11] [µg/mL] | MFC [12] [µg/mL] | Activity [13] | other results
CC(CNC1CCN(C)CC1)Cc1ccc([Si](C)(C)C)cc1 (stereo not drawn) | 5.13 (≈ 16.1 µM) | 8 (≈ 25.1 µM) | 8 (≈ 25.1 µM) | 1.59 (≈ 4.99 µM) | 2 (≈ 6.28 µM) | 2 (≈ 6.28 µM) | 6.9 (≈ 21.7 µM) | 16 (≈ 50.2 µM) | 16 (≈ 50.2 µM) | 5.92 (≈ 18.6 µM) | 8 (≈ 25.1 µM) | 16 (≈ 50.2 µM) | 1.5 (≈ 4.71 µM) | 64 (≈ 201 µM) | 256 (≈ 804 µM) | 4.5 (≈ 14.1 µM) | 8 (≈ 25.1 µM) | > 256 | Non-toxic | Activity [14]: Toxic
CC(Cc1ccc(C(C)(C)C)cc1)CN1CCCCC1 (stereo not drawn) [FENPROPIDIN] | 0.19 (≈ 0.695 µM) | 0.25 (≈ 0.914 µM) | 0.5 (≈ 1.83 µM) | 0.27 (≈ 0.987 µM) | 1 (≈ 3.66 µM) | 2 (≈ 7.31 µM) | 0.22 (≈ 0.804 µM) | 1 (≈ 3.66 µM) | 32 (≈ 117 µM) | 0.1 (≈ 0.366 µM) | 0.5 (≈ 1.83 µM) | 16 (≈ 58.5 µM) | 0.125 (≈ 0.457 µM) | 4 (≈ 14.6 µM) | 256 (≈ 936 µM) | 16 (≈ 58.5 µM) | 32 (≈ 117 µM) | 128 (≈ 468 µM) | Non-toxic | remaining at 0.5 h [15]: 1.1%; remaining at 0.5 h [16]: 34.4%
CC(Cc1ccc([Si](C)(C)C)cc1)CN1CCCCC1 (stereo not drawn) | 0.12 (≈ 0.414 µM) | 0.25 (≈ 0.863 µM) | 2 (≈ 6.91 µM) | 0.11 (≈ 0.38 µM) | 0.25 (≈ 0.863 µM) | 32 (≈ 111 µM) | 0.0625 (≈ 0.216 µM) | 0.125 (≈ 0.432 µM) | 8 (≈ 27.6 µM) | 0.035 (≈ 0.121 µM) | 0.125 (≈ 0.432 µM) | 8 (≈ 27.6 µM) | 1 (≈ 3.45 µM) | 4 (≈ 13.8 µM) | 64 (≈ 221 µM) | 41.2 (≈ 142 µM) | 64 (≈ 221 µM) | 128 (≈ 442 µM) | Non-toxic | 
CCC(C)(C)c1ccc(CC(C)CN2CC[Si](C)(C)CC2)cc1 (stereo not drawn) | 1.68 (≈ 5.07 µM) | 4 (≈ 12.1 µM) | 16 (≈ 48.2 µM) | 0.28 (≈ 0.844 µM) | 0.5 (≈ 1.51 µM) | 64 (≈ 193 µM) | 1.4 (≈ 4.22 µM) | 2 (≈ 6.03 µM) | 4 (≈ 12.1 µM) | 1.47 (≈ 4.43 µM) | 4 (≈ 12.1 µM) | 4 (≈ 12.1 µM) | 13.8 (≈ 41.6 µM) | 64 (≈ 193 µM) | 256 (≈ 772 µM) | 0.16 (≈ 0.482 µM) | 0.5 (≈ 1.51 µM) | 64 (≈ 193 µM) |  | 
CC(Cc1ccc([Si](C)(C)C)cc1)CN1CCC(O)CC1 (stereo not drawn) | 0.396 (≈ 1.3 µM) | 1 (≈ 3.27 µM) | 2 (≈ 6.55 µM) | 0.19 (≈ 0.622 µM) | 0.25 (≈ 0.818 µM) | 4 (≈ 13.1 µM) | 0.93 (≈ 3.04 µM) | 2 (≈ 6.55 µM) | 16 (≈ 52.4 µM) | 0.196 (≈ 0.641 µM) | 0.5 (≈ 1.64 µM) | 8 (≈ 26.2 µM) | 0.198 (≈ 0.648 µM) | 4 (≈ 13.1 µM) | 256 (≈ 838 µM) | 0.25 (≈ 0.818 µM) | 0.5 (≈ 1.64 µM) | 256 (≈ 838 µM) | Non-toxic | Activity [14]: Toxic
CC(Cc1ccc(C(C)(C)C)cc1)C(=O)NC[Si](C)(C)c1ccccc1 (stereo not drawn) |  | ≥ 256 | ≥ 256 |  | ≥ 256 | ≥ 256 |  | ≥ 256 | ≥ 256 |  | ≥ 256 | ≥ 256 |  | ≥ 256 | ≥ 256 |  | ≥ 256 | ≥ 256 |  | 
CC(Cc1ccc([Si](C)(C)C)cc1)CN1CC[Si](C)(C)CC1 (stereo not drawn) | 1.25 (≈ 3.75 µM) | 4 (≈ 12 µM) | 8 (≈ 24 µM) | 0.45 (≈ 1.35 µM) | 1 (≈ 3 µM) | 4 (≈ 12 µM) | 1.98 (≈ 5.93 µM) | 8 (≈ 24 µM) | 64 (≈ 192 µM) | 1.75 (≈ 5.24 µM) | 8 (≈ 24 µM) | 16 (≈ 48 µM) | 44.8 (≈ 134 µM) | 64 (≈ 192 µM) | > 256 | 0.5 (≈ 1.5 µM) | 2 (≈ 5.99 µM) | > 256 | Non-toxic | remaining at 0.5 h [15]: 17.3%; remaining at 0.5 h [16]: 44.5%
CC(Cc1ccc(C(C)(C)C)cc1)C(=O)N1CC[Si](C)(C)CC1 (stereo not drawn) |  | ≥ 256 | ≥ 256 |  | ≥ 256 | ≥ 256 |  | ≥ 256 | ≥ 256 |  | ≥ 256 | ≥ 256 |  | ≥ 256 | ≥ 256 |  | ≥ 256 | ≥ 256 |  | 
